In paper PMC7346273 (ACS Omega, 2020):

Molecular target: Aβ40 (Homo sapiens, UniProt P05067)
Assay: Aβ40 aggregation inhibition and fibril destabilization
Assay type: biochemical
Settings: synthetic peptides
How it was run: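 Aβ40 was pre-treated in HFIP (1.0 mg/mL), lyophilized, stored at −20 °C, redissolved in DMSO to 5 mM and sonicated 10 min. It was diluted into PBS pH 7.5 with 0.2% SDS (100 μM final) and incubated at 37 °C for 7 days, with test compound added before incubation or to preformed aggregates. Samples were imaged by acoustic AC-mode AFM. ThT was read immediately (Aβ40 5 μM, ThT 20 μM; ex 450 nm, em 480–600 nm) with the no-Aβ40 background subtracted; mean ± SD, three independent experiments.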

Chain of Aβ40 (P05067 672-711 limits assumed): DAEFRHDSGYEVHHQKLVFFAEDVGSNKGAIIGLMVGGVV

KAISFSK [Peptide P1]
ThT fluorescence of treated Aβ40 compared to control (Aβ40/peptide = 10:1, 7 days, ThT 20 μM, Aβ40 5 μM): even higher ThT fluorescence | effect on Aβ40 aggregation (AFM) (Aβ40/peptide = 10:1, PBS pH 7.5 with 0.2% SDS, 37 °C, 7 days): aggravated the aggregation tendency
